Seven compounds from ChEMBL document CHEMBL1759840, “2,3-Substituted quinoxalin-6-amine analogs as antiproliferatives: a structure-activity relationship study” (2011) can be followed below.

Calls of active or inactive are those of the source. The rule behind the calls is not given here.

Experiment [1] has as its system HT-29. Briefly: Growth inhibition of human HT-29 cells after 72 hrs by alamar blue assay. Particulars: HT-29, 72 h. In kind it is functional. On the technique in general: The colour change of resazurin is a common sign of viable cells or microbes.
In experiment [2] the test system is PC-3. Briefly: Growth inhibition of human PC3 cells at 20 uM after 72 hrs by alamar blue assay. The experiment is classed as functional. The note with it: for inhibition of growth at 20 µM: PC-3, 72 h, read-out: GI. Summed up:
(§1)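 Single-concentration screen at 20 μM with 72 h exposure across a panel of cancer lines: lung A549, pancreatic AsPC1, colon HT29, breast MDA-MB-231, prostate PC3, ovarian SKOV3 and bone U2OS. Growth inhibition read after 72 h.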

For experiment [3], the system named is MDA-MB-231. As to the kind of experiment: Growth inhibition of human MDA-MB-231 cells after 72 hrs by alamar blue assay. The experiment is classed as functional. The note with it: MDA-MB-231, 72 h.
Experiment [4] deals with SK-OV-3. Briefly: Growth inhibition of human SKOV3 cells at 20 uM after 72 hrs by alamar blue assay. In kind it is functional. Particulars: for inhibition of growth at 20 µM: SK-OV-3, 72 h, read-out: GI. Summed up: as §1
The subject of experiment [5] is MDA-MB-231. As to the kind of experiment: Growth inhibition of human MDA-MB-231 cells at 20 uM after 72 hrs by alamar blue assay. In kind it is functional. The note with it: for inhibition of growth at 20 µM: MDA-MB-231, 72 h, read-out: GI. Summed up:
as §1

The subject of experiment [6] is HeLa. As to the kind of experiment: Induction of Mcl-1 dependent apoptosis in doxycycline-stimulated human HeLa cells assessed as condensed nuclei for 12 hrs using Hoechst dye. The experiment is classed as functional, cell-based.
For experiment [7], the system named is PC-3. Briefly: Induction of apoptosis in human PC3 cells assessed as increase in caspase 3/7 activity at 20 uM after 1 hr by luminescence assay. In kind it is functional, cell-based. An outline of the steps: (§2)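 Caspase 3/7 induction was followed over time, up to 72 h, in MDA-MB-231 and PC3 cells, with etoposide as positive control.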
The test system of experiment [8] is PC-3. As to the kind of experiment: Growth inhibition of human PC3 cells after 72 hrs by alamar blue assay. The experiment is classed as functional. The note with it: PC-3, 72 h.
In experiment [9] the test system is ASPC1. As to the kind of experiment: Growth inhibition of human AsPC1 cells after 72 hrs by alamar blue assay. In kind it is functional. The note with it: ASPC1, 72 h.
The test system of experiment [10] is U2OS. Briefly: Growth inhibition of human U2OS cells after 72 hrs by alamar blue assay. In kind it is functional.
Experiment [11] has as its system MDA-MB-231. Briefly: Induction of apoptosis in human MDA-MB-231 cells assessed as increase in caspase 3/7 activity at 20 uM after 1 hr by luminescence assay. In kind it is functional, cell-based. Summed up:
as §2

Experiment [12] concerns U2OS. As to the kind of experiment: Growth inhibition of human U2OS cells at 20 uM after 72 hrs by alamar blue assay. The experiment is classed as functional. The note with it: for inhibition of growth at 20 µM: read-out: GI. An outline of the steps:
as §1

The subject of experiment [13] is HT-29. As to the kind of experiment: Growth inhibition of human HT-29 cells at 20 uM after 72 hrs by alamar blue assay. The experiment is classed as functional. Particulars: for inhibition of growth at 20 µM: HT-29, 72 h, read-out: GI. An outline of the steps: as §1
The subject of experiment [14] is HeLa. As to the kind of experiment: Induction of apoptosis in human HeLa cells overexpressing Bad3SA assessed as PARP cleavage at 20 uM by Western blotting. The experiment is classed as functional, cell-based.
For experiment [15], the system named is SK-OV-3. Briefly: Growth inhibition of human SKOV3 cells after 72 hrs by alamar blue assay. In kind it is functional. Particulars: SK-OV-3, 72 h.
Experiment [16] concerns HeLa. As to the kind of experiment: Induction of apoptosis in human HeLa cells overexpressing Bad3SA assessed as increase in caspase 3/7 activity at 20 uM after 1 hr by luminescence assay. In kind it is functional, cell-based.
Experiment [17] deals with A549. As to the kind of experiment: Growth inhibition of human A549 cells at 20 uM after 72 hrs by alamar blue assay. In kind it is functional. The note with it: for inhibition of growth at 20 µM: A549, 72 h, read-out: GI. An outline of the steps: as §1
In experiment [18] the test system is A549. As to the kind of experiment: Growth inhibition of human A549 cells after 72 hrs by alamar blue assay. The experiment is classed as functional. Particulars: A549, 72 h.
Experiment [19] relates to ASPC1. Briefly: Growth inhibition of human AsPC1 cells at 20 uM after 72 hrs by alamar blue assay. The experiment is classed as functional. Particulars: for inhibition of growth at 20 µM: ASPC1, 72 h, read-out: GI. Summed up:
as §1

On to `O=C(Nc1ccc(Br)cc1)Nc1ccc2nc(-c3ccco3)c(-c3ccco3)nc2c1`, for which the GI50 with HT-29 [1] turned out to be 12.1 µM; in the experiment on MDA-MB-231 [3], 8.4 µM; in the experiment on PC-3 [8], 5.9 µM; in the experiment with ASPC1 [9] it was 17.3 µM; in the experiment on U2OS [10], 10.8 µM; with SK-OV-3 [15], 16.8 µM. This compound yielded a concentration for 50% growth inhibition (GI50) with A549 [18] of 6.4 µM. In addition, the inhibition of growth at 20 µM with PC-3 [2] is > 100%; with SK-OV-3 [4] it was 94.9%; with MDA-MB-231 [5], > 100%; with U2OS [12], > 100%; in the experiment on HT-29 [13], 88.6%; in the experiment with A549 [17], > 100%. The inhibition of growth at 20 µM with ASPC1 [19] was > 100%. Also, the Activity entry in the experiment on HeLa [6] was “Dose-dependent effect”. Further, the result in the experiment on PC-3 [7], in the experiment with MDA-MB-231 [11], in the experiment on HeLa [14] and in the experiment on HeLa [16] was Active.

In the case of `Cc1nc2ccc(NC(=O)Nc3ccccc3)cc2nc1C`, the “growth inhibition (GI)” value in the experiment on PC-3 [2], with SK-OV-3 [4], in the experiment with MDA-MB-231 [5], in the experiment on U2OS [12], in the experiment on HT-29 [13] and in the experiment with A549 [17] was “inactive” in each case. Further, the “growth inhibition (GI)” value in the experiment with ASPC1 [19] is “inactive”.

As for `O=C(Nc1ccc2nc(-c3ccco3)c(-c3ccco3)nc2c1)NN1CCC(Cc2ccccc2)CC1`, the inhibition of growth at 20 µM in the experiment with PC-3 [2] was > 100%; in the experiment with SK-OV-3 [4], 47.6%; with MDA-MB-231 [5], 90.8%; in the experiment with U2OS [12], 80.3%; with HT-29 [13], 55.2%; in the experiment with A549 [17] it was 93.1%. The inhibition of growth at 20 µM with ASPC1 [19] was > 100%.

Turning to `Cc1ccc(S(=O)(=O)c2c(N)ccc3nc(C)c(C)nc23)cc1`, the “growth inhibition (GI)” value in the experiment on PC-3 [2], with SK-OV-3 [4], with MDA-MB-231 [5], in the experiment with U2OS [12], in the experiment with HT-29 [13] and in the experiment on A549 [17] was “inactive” each time. Further, the “growth inhibition (GI)” value in the experiment with ASPC1 [19] is “inactive”.

As for `CC(=O)Nc1ccc2nc(-c3cccs3)c(-c3cccs3)nc2c1`, the “growth inhibition (GI)” value in the experiment on PC-3 [2], with SK-OV-3 [4], with MDA-MB-231 [5], in the experiment with U2OS [12], in the experiment with HT-29 [13] and in the experiment on A549 [17] was “inactive” in each case. In addition, the “growth inhibition (GI)” value in the experiment with ASPC1 [19] is “inactive”.

For `O=C(Nc1ccc2nc(-c3ccccc3)c(-c3ccccc3)nc2c1)N1CCCC1`, the inhibition of growth at 20 µM in the experiment with PC-3 [2] amounted to 56.9%; in the experiment with SK-OV-3 [4], 18.5%; in the experiment with MDA-MB-231 [5] it was 16.7%; in the experiment with U2OS [12], 54.2%; with A549 [17], 11%; with ASPC1 [19], 29.4%. Moreover, the “growth inhibition (GI)” value with HT-29 [13] is “inactive”.

For the compound `O=[N+]([O-])c1ccc(NC(=S)Nc2ccc3nc(-c4ccco4)c(-c4ccco4)nc3c2)cc1`, the inhibition of growth at 20 µM in the experiment with PC-3 [2] is 43.4%; with MDA-MB-231 [5], 9%; in the experiment with U2OS [12] it was 32.2%; with HT-29 [13], 42%; in the experiment on A549 [17], 19.2%. Moreover, the “growth inhibition (GI)” value with SK-OV-3 [4] and in the experiment on ASPC1 [19] was “inactive” in each case.

Usually GI50 stands for the concentration at which growth is held to half of that of the control. The low end stands for greater sensitivity of the cells, the high end for lower sensitivity of the cells.
